Compounds with a hit are over-represented: about 3.7% of the library has one in this group of screens.
Kir21 block: inhibitors of mouse Kir2.1 inward-rectifier potassium channel | AID 1672, 2009 | B-score at 10 µM | Inward rectifier potassium channel 2 (Mus musculus), P35561 | HEK293-Kir2.1, FluxOR thallium flux fluorescence; active compounds read low | 310,000 tested, 0.85% active;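 active = fluorescence ratio B-score at or below minus 3 SD of library scores, with starting-brightness B-score within 2 SD, cut at about -4.2 in these data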;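 also: channel flux triggered by added potassium and thallium sulfate stimulus; B-score of peak minus minimum fluorescence over baseline after thallium stimulus; more negative B-score means stronger Kir2.1 block with less thallium influx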
KCNQ1 act: potentiators or activators of KCNQ1 channel, primary screen, cell-based, thallium flux, high-throughput; Potassium voltage-gated channel subfamily KQT member 1 (Homo sapiens), P51787; CHO-K1 KCNQ1, thallium flux FluxOR fluorescence; active compounds read high; AID 2648, 2010; 310,000 tested, 0.35% active; B-score at 10 µM;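 active = fluorescence ratio B-score, a plate-corrected score, at least three library SD, with initial intensity B-score within 5 SD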
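Material: CHO-K1 cells stably expressing KCNQ1. Medium: assay buffer for compound exposure, DMSO matched across wells. Reagent: K+/Tl+ depolarizing stimulus. Compound dosing: single-concentration screen. Times: 37 °C overnight plating, 90-min dark dye load, 20-min compound pretreatment. Technique: FluxOR Tl+ flux fluorescence.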
KCNQ1 inh: inhibitors of human KCNQ1 channel, primary screen, cell-based, thallium flux, high-throughput | Potassium voltage-gated channel subfamily KQT member 1 (Homo sapiens), P51787 | CHO-K1 KCNQ1, FluxOR thallium flux fluorescence; active compounds read high | B-score at 10 µM | 310,000 tested, 1.3% active | AID 2642, 2010;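 active = compounds whose thallium flux B-score, printed positive for inhibition, exceeds three library SD while starting fluorescence stays within three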;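 also: channel opened by potassium depolarization with thallium stimulus after 20 min compound exposure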
KCNK3 inh: human KCNK3 channel inhibitors, primary screen, CHO cells, FluxOR thallium flux, B-score. Potassium channel subfamily K member 3 (Homo sapiens), O14649. B-score at 10 µM. AID 602410, 2012. 340,000 tested, 0.84% active. FluxOR fluorescence; active compounds read low;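 active = B-score under library mean minus 4 SD, starting fluorescence ratio at most library mean plus 5 SD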;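 also: more negative B-score means stronger inhibition of thallium flux through KCNK3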
Target sequence (O14649 whole entry, looked up): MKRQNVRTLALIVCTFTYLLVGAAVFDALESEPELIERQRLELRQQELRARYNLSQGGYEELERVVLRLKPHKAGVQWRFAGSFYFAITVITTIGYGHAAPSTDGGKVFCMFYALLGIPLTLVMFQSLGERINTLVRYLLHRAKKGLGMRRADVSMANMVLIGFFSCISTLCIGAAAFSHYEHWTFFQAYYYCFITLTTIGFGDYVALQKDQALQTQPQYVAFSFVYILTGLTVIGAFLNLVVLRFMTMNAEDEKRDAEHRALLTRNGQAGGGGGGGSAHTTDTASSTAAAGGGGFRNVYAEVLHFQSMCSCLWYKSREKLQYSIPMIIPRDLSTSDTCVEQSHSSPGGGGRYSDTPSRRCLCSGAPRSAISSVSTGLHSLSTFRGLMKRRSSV
hERG rescue: hERG rescue from dofetilide block, primary screen, cell-based, CHO-hERG, FluxOR thallium flux, dofetilide IC70 | Voltage-gated inwardly rectifying potassium channel KCNH2 (Homo sapiens), Q12809 | dofetilide IC70 present | activation (rescue from dofetilide block), less the hit threshold, % at 10 µM | 310,000 tested, 0.51% active | AID 1511, 2009;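 active = activation above the mean of controls blocked by dofetilide plus 5 SD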;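 also: thallium influx through hERG after potassium depolarization seen as dye fluorescence rise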
KCNK9 inh: KCNK9 potassium channel inhibitors, primary screen, HEK293 cells, thallium flux. AID 488922, 2010. FluxOR thallium flux fluorescence; active compounds read low. B-score at 10 µM. 310,000 tested, 1.2% active;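 active = ratio B-score over 3 SD below the library mean, with starting fluorescence within 5 SD of its mean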;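 also: negative B-score means less thallium flux so channel inhibition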
* = called active by the depositor; i = inactive; . = no result given.

SMILES | Kir21 block | KCNQ1 act | KCNQ1 inh | KCNK3 inh | hERG rescue | KCNK9 inh
NNc1nc(C(F)(F)F)nc2ccccc12 | -0.02 | i | i | i | -4 | i
C=CCNc1nc(N2CCCCC2)c(C#N)c2c1CN(Cc1ccccc1)CC2 | -1.2 | i | i | -11* | -19 | i
Cc1cn(CC(=O)NCCc2ccccn2)c(=O)[nH]c1=O | . | . | . | i | . | .
COc1ccc(NC2CCCN(C(=O)CCc3scnc3C)C2)cc1 (stereo not drawn) | -0.22 | i | i | i | -7 | i
O=C(NCCc1ccccc1)c1ccc2c(c1)OCCCO2 | -0.69 | i | i | i | -4 | i
COc1ccc(OC)c(C(c2nnnn2C2CCCC2)N2CCN(c3ccccc3F)CC2)c1 (stereo not drawn) | 0.38 | i | i | i | -7 | -8.9*
CC1CCN(C(=O)CNC(=O)CNC(=O)Cc2ccccc2)CC1 | 2.9 | i | i | i | -8 | i
OC(CN1CCN(Cc2ccccc2)CC1)Cn1c2ccccc2c2ccccc21 (stereo not drawn) | -4.4* | i | i | i | -14 | i
Cc1ccc(-c2nn(-c3cc(N4CCNCC4)ccc3[N+](=O)[O-])c(=O)c3ccccc23)cc1 | -4.2* | i | i | i | -18 | i
CCN1c2ccccc2-c2nc3ccccc3n2C1c1ccccn1 (stereo not drawn) | -0.06 | i | i | -10* | -9 | i
COc1ccccc1-c1nnc(SCC(=O)Nc2nc(-c3ccccc3)cs2)n1C | 0.05 | i | i | i | 6.1* | i
OCC(Cc1ccccc1)Nc1c2ccccc2nc2ccccc12 (stereo not drawn) | -8.6* | i | i | i | -21 | i
CCCCCCSc1ccc([C@H]2N[C@@](Cc3ccccc3)(C(=O)OC)[C@H]3C(=O)N(C)C(=O)[C@@H]23)cc1OC | -0.93 | i | i | i | -3 | i
N=c1n(CCN2CCCCC2)c2ccccc2n1CC(=O)c1ccc(Cl)c(Cl)c1 | -4.8* | i | i | i | -25 | i
CCOC(=O)c1c(-c2ccccc2)c2cc(OC)ccc2n1CCCN(C)C | -7* | i | i | i | -5 | i
CCOC(=O)c1ccc(CNC(=O)c2cc(COc3ccccc3SC)on2)o1 | -0.98 | i | i | i | -8 | i
CC(=O)c1cc2c(cc1NS(=O)(=O)c1ccc3c(c1)OCCO3)OCO2 | 1.7 | i | i | i | 5.1* | i
CCc1ccccc1NC(=O)c1cc([N+](=O)[O-])ccc1N1CCOCC1 | -0.24 | i | i | i | -5 | i
CCn1c(C)[n+](Cc2ccccc2)c2ccc(Cl)cc21 | 0 | i | i | i | -12 | i
Cc1cc(C)cc(NC(=S)NCCN(C2CCCCC2)C2CCCC2)c1 | -1.7 | i | i | i | -14 | i
Cc1ccc2c(CC(=O)OC(C)C(=O)Nc3ncc(Cl)cc3Cl)coc2c1 (stereo not drawn) | -4.5* | i | i | i | -6 | i
COc1ccc(NC(=O)CCS(=O)(=O)c2ccccc2Cl)cc1S(=O)(=O)Nc1ccc(Cl)cc1 | -0.02 | i | i | i | -8 | i
CCn1nc(C(=O)N[C@@H](CCSC)c2nc3ccccc3[nH]2)c2ccccc2c1=O | 2.4 | i | i | i | -18 | i
CC1CCCCC1n1c(=S)[nH]c2ccccc2c1=O (stereo not drawn) | 0.02 | 19* | i | i | 1 | i
O=C(CSCc1ccco1)Nc1cc(C(F)(F)F)ccc1N1CCOCC1 | -1.9 | i | i | i | -6 | -6.7*
SMILES | Kir21 block | KCNQ1 act | KCNQ1 inh | KCNK3 inh | hERG rescue | KCNK9 inh
FC(F)(F)c1cccc(NC(=S)NC2CCCC2)c1 | 0.61 | i | i | i | -14 | i
CC(=O)Nc1cccc(OCC(=O)NC(C)c2ccc3ccccc3c2)c1 (stereo not drawn) | -6.2* | i | i | i | -7 | i
Cc1ccc(S(=O)(=O)NCc2ccc(C(=O)NCCN(Cc3ccccc3)C(C)C)cc2)cc1 | -0.85 | i | 6* | i | -13 | i
Cc1ccn2cc(-c3ccc(O)c(O)c3)nc2c1 | 2.2 | i | i | i | -7 | i
CCc1nc(NCC2CCCO2)c2oc3ccccc3c2n1 (stereo not drawn) | -1.8 | i | i | -28* | -7 | i
N#CC1(Cc2ccccc2Cl)c2ccccc2C=CN1C(=O)c1ccccc1 (stereo not drawn) | 0.29 | i | 8* | i | -12 | i
CC(C)c1ccc(NC(=O)C(c2ccccc2)N(Cc2ccco2)C(=O)CC2NC(=O)NC2=O)cc1 (stereo not drawn) | 0.28 | i | 8* | i | -10 | i
Cc1ccc(C)c(S(=O)(=O)C(C#N)c2nc3ccccc3nc2N2CCCC2)c1 (stereo not drawn) | -0.54 | i | i | i | -11 | -8.1*
COCC(=O)N1CCC(Oc2ccc(C(=O)N(C)C(C)c3ccon3)cc2)CC1 (stereo not drawn) | 0.1 | i | i | i | -9 | i
COc1cccc(C2Nc3ccc4ccccc4c3C3=C2C(=O)CCC3)c1O (stereo not drawn) | -0.17 | i | i | i | -6 | i
Cc1cccc(C)c1NC(=O)CN(C)S(=O)(=O)c1ccc(-c2ccc(=O)[nH]n2)s1 | 2.1 | i | i | i | -6 | i
CC(C)(C)N1C(=O)[C@H]2[C@@H](c3ccc(Br)cc3)N3C(=O)N(c4cccc(Br)c4)C(=O)[C@@]3(Cc3ccccc3)[C@H]2C1=O | -1 | i | i | i | -4 | -6.9*
CC(=O)n1c(=O)oc2ccccc21 | 0.43 | i | i | i | -4 | i
O=C1CN(S(=O)(=O)c2cccc(Cl)c2Cl)CCN1 | . | . | . | i | . | .
CCN(CC)CCNC(=O)C(=O)NCC1OCCN1S(=O)(=O)c1cccs1 (stereo not drawn) | 0.26 | i | i | i | -11 | i
O=C1CC(c2ccccc2)Sc2nc3ccccc3n21 (stereo not drawn) | -2.2 | i | i | i | 42* | i
OC(Cc1cccnc1)c1ccccc1 (stereo not drawn) | . | . | . | i | . | .
COc1cccc(C2c3[nH]c4ccccc4c3C[C@H]3C(=O)N(c4ccccc4C(=O)NCCCN4CCOCC4)C(=O)N23)c1 (stereo partly drawn) | 0.61 | i | i | i | -6 | i
Nc1ncc(-n2cncn2)c(-c2ccc(Cl)cc2)n1 | -0.49 | i | i | i | -4 | i
O=C(/C=C/c1ccc(F)cc1)NC(=S)NNC(=O)[C@H]1C[C@@H]1c1ccccc1 | 1.2 | i | i | i | -6 | i
Oc1cccc(Nc2nc(NCC3CCCO3)c3ccccc3n2)c1 (stereo not drawn) | -8.1* | i | 9* | i | -38 | i
